Data published in PMC4104214 (Nuclear medicine and biology, 2014).

Key:
MAGL [1] = target: T1, MAGL (Mus musculus, UniProt O35678); assay: Ex vivo whole brain uptake and pharmacological blocking in mice; parameters: species or system mouse (male C57BL/6); details: for whole brain uptake: conscious mice, iv tail vein, 2 and 40 min post injection
T1 sequence (O35678 1-303): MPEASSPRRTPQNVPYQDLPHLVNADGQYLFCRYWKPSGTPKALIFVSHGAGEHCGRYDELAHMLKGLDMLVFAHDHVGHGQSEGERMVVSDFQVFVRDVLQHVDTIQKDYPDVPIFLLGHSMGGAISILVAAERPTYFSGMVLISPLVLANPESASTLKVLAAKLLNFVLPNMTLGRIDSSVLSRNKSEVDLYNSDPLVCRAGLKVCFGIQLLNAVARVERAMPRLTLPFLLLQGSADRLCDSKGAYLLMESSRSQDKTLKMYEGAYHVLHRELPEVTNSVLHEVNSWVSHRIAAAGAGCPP
Outline: (§1)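 They were killed at 2 and 40 min. The blocking group got matching unlabeled inhibitor (2.0 mg/kg ip, 5% DMSO/5% Tween80 saline) 30 min before and was killed at 40 min. Trunk blood and whole brain were weighed and gamma-counted, decay-corrected to injection. Results given as SUV, mean ± SD, Student t-test.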

MAGL [2] = assay: Ex vivo blood radioactivity retention and pharmacological blocking in mice; parameters: species or system mouse (male C57BL/6)
Outline: as §1

hFAAH = details: read-out: hFAAH IC50; human enzyme; cited from earlier work
hMAGL = details: read-out: hMAGL IC50; human enzyme; cited from earlier work
MAGL [3] = target: T2, MAGL (Rattus norvegicus, UniProt Q8R431); assay: Ex vivo brain uptake and pharmacological blocking in rats; parameters: species or system rat (male Sprague-Dawley)
T2 sequence (Q8R431 1-303): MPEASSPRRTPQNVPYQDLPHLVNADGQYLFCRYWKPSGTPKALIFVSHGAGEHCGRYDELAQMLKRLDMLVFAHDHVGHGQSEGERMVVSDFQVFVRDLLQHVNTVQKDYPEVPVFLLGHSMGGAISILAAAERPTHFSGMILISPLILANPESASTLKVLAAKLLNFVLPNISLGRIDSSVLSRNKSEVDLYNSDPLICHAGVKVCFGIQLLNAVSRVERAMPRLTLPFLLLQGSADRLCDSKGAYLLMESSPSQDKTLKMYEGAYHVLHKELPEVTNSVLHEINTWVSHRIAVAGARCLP
Outline: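 Restrained conscious male Sprague-Dawley rats (330–370 g, n = 4/group) received 28–34 MBq of tracer (208 GBq/μmol) in 0.3 mL 5% Tween80 buffered saline via warm-water-dilated tail vein. They were decapitated at 2 and 40 min. The blocking group was pretreated with unlabeled inhibitor (2 mg/kg ip, 5% DMSO/5% Tween80 saline) and killed at 40 min. Cortex, cerebellum, hypothalamus and rest of brain were weighed and gamma-counted, decay-corrected against dose standards. Injected dose was corrected for tail residue.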

Compound | whole brain uptake (MAGL [1]) | IC50 (hFAAH) | IC50 (hMAGL) | also measured
O=[11C](N1CCC(C(c2ccc3c(c2)OCO3)c2ccc3c(c2)OCO3)CC1)n1cncn1 [[^11C]18] | 0.65–0.82 SUV | – | – | reduction of brain retention in blocked group (MAGL [1]; mice, unlabeled inhibitor 2 mg/kg ip 30 min before radiotracer, 40 min post injection, p < 0.05): 42%; specific to non-specific binding ratio (MAGL [1]; mouse brain, estimated from 42% reduction in blocked group): 0.71; retention in blood (MAGL [2]; iv tail vein, 2 and 40 min post injection): 1.1–1.5 SUV; reduction of blood binding upon pharmacological blockade (MAGL [2]; unlabeled inhibitor 2 mg/kg ip 30 min before radiotracer, 40 min post injection): 71%
O=C(N1CCN(C(c2ccccc2)c2ccccc2)CC1)n1nnc2ccccc21 [compound 12] | – | 562 nM | – | –
O=C(N1CCC(C(c2ccc3c(c2)OCO3)c2ccc3c(c2)OCO3)CC1)n1cncn1 [compound 18] | – | 4800 nM | 0.36 nM | –
O=C(OC(C(F)(F)F)C(F)(F)F)N1CCC(C(O)(c2ccc3c(c2)OCO3)c2ccc3c(c2)OCO3)CC1 [compound 7] | – | > 50000 nM | 5.9 nM | –
O=[11C](OC(C(F)(F)F)C(F)(F)F)N1CCC(C(O)(c2ccc3c(c2)OCO3)c2ccc3c(c2)OCO3)CC1 [[^11C]7] | 0.34–0.67 SUV | – | – | attenuation of brain uptake by pretreatment with unlabeled compound (MAGL [1]; mice, unlabeled inhibitor 2 mg/kg ip 30 min before radiotracer, 40 min post injection): not significantly attenuated; brain radioactivity uptake (MAGL [3]; conscious rats, iv tail vein, 2 and 40 min post injection, brain regions): 0.44–0.71 SUV; blocking of brain uptake by pretreatment with unlabeled inhibitor (MAGL [3]; rats, unlabeled 7 2 mg/kg ip before radiotracer, 40 min post injection): not blocked by pretreatment with unlabeled 7
